Measurements as given in paper PMC6044759 (ACS Omega, 2018).
Counter-ions that a name gives are not always drawn.

What was measured:
[1] = cited from earlier work
MCF-7 cells = experiment: Live and dead assay by flow cytometry; type: cell-based, human; details: 15 nM, positive control, PI staining
Outline: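 MCF-7 cells (0.8 × 10^6) were exposed to vehicle, 3 or 6 μM test compound, or 15 nM vinblastine (positive control) for 48 h. Cells were stained with propidium iodide and live and dead percentages were counted by flow cytometry. Values are mean ± SD of three experiments.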

SMILES | Solubility in water [1] | dead % (MCF-7 cells) [%] | live % (MCF-7 cells) [%]
COc1ccc(/C=C\c2cc(OC)c(OC)c(OC)c2)cc1O [CA-4, combretastatin A-4] | poorly soluble in water |  | 
CC[C@]1(O)C[C@@H]2CN(CCc3c([nH]c4ccccc34)[C@@](C(=O)OC)(c3cc4c(cc3OC)N(C)[C@H]3[C@@](O)(C(=O)OC)[C@H](OC(C)=O)[C@]5(CC)C=CCN6CC[C@]43[C@@H]65)C2)C1 [Vinblastine, Vinblastine sulfate] |  | 83 ± 6 | 18 ± 6
